ChEMBL document CHEMBL1150392, “Synthesis and activity on rat aorta rings and rat pancreatic beta-cells of ring-opened analogues of benzopyran-type potassium channel activators” (Bioorg Med Chem, 2008)

Columns and labels:
Rattus norvegicus [1] = species on record: Rattus norvegicus; assay: Activation of ATP-sensitive potassium channel in Wistar rat pancreatic beta islets assessed as glucose-induced residual insulin secretion at 10 uM relative to control
Rattus norvegicus [2] = species on record: Rattus norvegicus; assay: Activation of ATP-sensitive potassium channel in potassium-depolarized Wistar rat aortic rings assessed as myorelaxant activity against KCl-induced contraction; type: tissue-based; conditions: Aorta
Procedure, shortened: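 Aorta rings were taken from fed Wistar rats (180–220 g) and contracted with KCl 30 mM. Dose–response curves were run against the plateau phase.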

Rattus norvegicus [3] = species on record: Rattus norvegicus; assay: Activation of ATP-sensitive potassium channel in Wistar rat pancreatic beta islets assessed as glucose-induced residual insulin secretion at 50 uM relative to control
Aorta = assay: Ratio of IC50 for inhibition of glucose-induced insulin secretion in Wistar rat pancreatic beta islets to ED50 for myorelaxant activity in Wistar rat aortic rings; type: functional
[4] = Activation of ATP-sensitive potassium channel in Wistar rat pancreatic beta islets assessed as inhibition of glucose-induced insulin secretion

SMILES | Activity (Rattus norvegicus [1]) [%] | Activity (Rattus norvegicus [3]) [%] | IC50 [4] [µM] | ED50 (Rattus norvegicus [2]) [µM] | Ratio (Aorta)
CC(N/C(=N\C#N)Nc1ccncc1)C(C)(C)C (configuration not stated) | 96 | – | – | 0.35 | –
COc1ccccc1CNC(=O)NS(=O)(=O)c1ccc(Cl)cc1 | – | 113 | – | > 30 | –
COc1ccccc1CNC(=O)c1ccc([N+](=O)[O-])cc1 | – | 86.6 | – | > 30 | –
COc1ccccc1CNC(=O)c1cccs1 | – | 83.3 | – | > 30 | –

The next lines start with results.

Activity (Rattus norvegicus [1]) [%] | Activity (Rattus norvegicus [3]) [%] | IC50 [4] [µM] | SMILES | ED50 (Rattus norvegicus [2]) [µM] | Ratio (Aorta)
94.7 | 77.2 | – | CC1(C)Oc2ccc(C#N)cc2C(N2CCCC2=O)C1O (configuration not stated) [CROMAKALIM] | 0.13 | >769
71.7 | 27.9 | 19.7 | CC1=Nc2ccc(Cl)cc2S(=O)(=O)N1 [DIAZOXIDE] | 23.8 | 1
